Calls of active or inactive are those of the source.
How the values were obtained:
Mus musculus [1] = experiment: Upregulation of Gclm mRNA expression in tumor of BALB/C nu/nu mouse xenografted with human SK-OV-3 cells at 25 mg/kg, ip administered every 2 days for 40 days by qPCR analysis; format: functional, organism-based; conditions: time 40.0 day
How it was run: (§1)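 Female BALB/c nu/nu mice bearing sc U-87 MG or SKOV-3 xenografts were dosed ip at 25 mg/kg (100 μL) every 2 days, or given saline, and tumors were taken at day 40. RNA was extracted from about 20 mg of tissue. qPCR ran 40 cycles (95 °C 15 min; 94 °C 20 s; 60 °C 34 s) on a 69-gene panel. Fold change was by 2^–ΔΔCt, with ≥1.5 counted as increased.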

Mus musculus [2] = experiment: Upregulation of Nf22l2 mRNA expression in tumor of BALB/C nu/nu mouse xenografted with human SK-OV-3 cells at 25 mg/kg, ip administered every 2 days for 40 days by qPCR analysis; format: functional, organism-based; conditions: time 40.0 day
How it was run: (§2)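 Female BALB/c nu/nu mice, 10 weeks old, 4 per group. Inoculated s.c. with 1 × 10^8 cells/mL of log-phase U-87 MG or SKOV-3 cells. Dosed i.p. with 100 μL at 25 mg/kg every 2 days; controls got 100 μL saline. Tumors harvested on day 40. RNA extracted from about 20 mg of tissue. qPCR panel of 69 genes, 40 cycles (94 °C 20 s, 60 °C 34 s). Analysed by 2–ΔΔCt; fold ≥1.5 taken as increased.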

Mus musculus [3] = experiment: Upregulation of Ptgs2 mRNA expression in tumor of BALB/C nu/nu mouse xenografted with human SK-OV-3 cells at 25 mg/kg, ip administered every 2 days for 40 days by qPCR analysis; format: functional, organism-based; conditions: time 40.0 day; how it was run: as §2
Mus musculus [4] = experiment: Upregulation of Hspb1 mRNA expression in tumor of BALB/C nu/nu mouse xenografted with human SK-OV-3 cells at 25 mg/kg, ip administered every 2 days for 40 days by qPCR analysis; format: functional, organism-based; conditions: time 40.0 day; how it was run: as §2
Mus musculus [5] = experiment: Upregulation of Gss mRNA expression in tumor of BALB/C nu/nu mouse xenografted with human SK-OV-3 cells at 25 mg/kg, ip administered every 2 days for 40 days by qPCR analysis; format: functional, organism-based; conditions: time 40.0 day; how it was run: as §2
SK-OV-3 [6] = experiment: Induction of ferroptosis-mediated antitumor activity against human SK-OV-3 cells xenografted in BALB/C nu/nu mouse assessed as reduction in ATP level in tumor at 25 mg/kg, ip administered every 2 days for 40 days by biochemical analysis; format: functional, organism-based; conditions: time 40.0 day
How it was run: (§3)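 U-87 MG or SKOV-3 sc xenografts (1 × 10^8 cells/mL) in female BALB/c nu/nu mice, 4 per group. Given 25 mg/kg ip in 100 μL every 2 days, or saline. Tumors harvested on day 40 and assayed for LPO, MDA, lactic acid, total glutathione (GSH + GSSG), ATP and Fe2+.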

Mus musculus [7] = experiment: Upregulation of Nrf2 mRNA expression in tumor of BALB/C nu/nu mouse xenografted with human SK-OV-3 cells at 25 mg/kg, ip administered every 2 days for 40 days by qPCR analysis; format: functional, organism-based; conditions: time 40.0 day; how it was run: as §2
Mus musculus [8] = experiment: Upregulation of Akr1c1 mRNA expression in tumor of BALB/C nu/nu mouse xenografted with human U-87 MG cells at 25 mg/kg, ip administered every 2 days for 40 days by qPCR analysis; format: functional, organism-based; conditions: time 40.0 day; how it was run: as §1
Mus musculus [9] = experiment: Upregulation of Ireb2 mRNA expression in tumor of BALB/C nu/nu mouse xenografted with human U-87 MG cells at 25 mg/kg, ip administered every 2 days for 40 days by qPCR analysis; format: functional, organism-based; conditions: time 40.0 day; how it was run: as §2
SK-OV-3 [10] = experiment: Induction of ferroptosis-mediated antitumor activity against human SK-OV-3 cells xenografted in BALB/C nu/nu mouse assessed as reduction in FTH1 protein expression in tumor at 25 mg/kg, ip administered every 2 days for 40 days by immunofluoresence staining based assay; format: functional, organism-based; conditions: time 40.0 day
How it was run: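 Xenografts of U-87 MG or SKOV-3 (1 × 10^8 cells/mL, sc) in female BALB/c nu/nu mice, 4 per group. Treated ip at 25 mg/kg in 100 μL every 2 days versus saline, tumors collected at day 40. Paraffin sections (6 μm) were blocked at 37 °C for 30 min, then incubated with rabbit anti-GPX4 or anti-FTH1 and then Alexa Fluor 488 anti-rabbit, each for 45 min at 37 °C.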

Mus musculus [11] = experiment: Upregulation of FTL mRNA expression in tumor of BALB/C nu/nu mouse xenografted with human U-87 MG cells at 25 mg/kg, ip administered every 2 days for 40 days by qPCR analysis; format: functional, organism-based; conditions: time 40.0 day; how it was run: as §1
Mus musculus [12] = experiment: Upregulation of Ttc35 mRNA expression in tumor of BALB/C nu/nu mouse xenografted with human SK-OV-3 cells at 25 mg/kg, ip administered every 2 days for 40 days by qPCR analysis; format: functional, organism-based; conditions: time 40.0 day; how it was run: as §2
OVCAR-3 = experiment: Induction of apoptosis in human OVCAR-3 cells assessed as increase cleaved PARP expression at 5 to 10 nM incubated for 48 hrs by immunoblot analysis; format: functional, cell-based; conditions: dose 5-10 nM
How it was run: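 OVCAR-3 cells were grown in DMEM with 20% FBS and 0.01 μg/mL insulin. They were treated for 48 h at 0, 0.25, 2.5, 5 and 10 nM. Lysates were made in SDS–urea, sonicated and run on SDS-PAGE, then transferred to nitrocellulose. Blots were probed with anti-PARP (1:1000; full-length and cleaved) and anti-actin loading control (1:10,000), with HRP/ECL detection.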

Mus musculus [13] = experiment: Upregulation of Fancd2 mRNA expression in tumor of BALB/C nu/nu mouse xenografted with human U-87 MG cells at 25 mg/kg, ip administered every 2 days for 40 days by qPCR analysis; format: functional, organism-based; conditions: time 40.0 day; how it was run: as §1
SK-OV-3 [14] = experiment: Induction of ferroptosis-mediated antitumor activity against human SK-OV-3 cells xenografted in BALB/C nu/nu mouse assessed as increase in malondialdehyde level in tumor at 25 mg/kg, ip administered every 2 days for 40 days by biochemical analysis; format: functional, organism-based; conditions: time 40.0 day; how it was run: as §3
Mus musculus [15] = experiment: Upregulation of Cbs mRNA expression in tumor of BALB/C nu/nu mouse xenografted with human U-87 MG cells at 25 mg/kg, ip administered every 2 days for 40 days by qPCR analysis; format: functional, organism-based; conditions: time 40.0 day; how it was run: as §1
Mus musculus [16] = experiment: Upregulation of Cbs mRNA expression in tumor of BALB/C nu/nu mouse xenografted with human SK-OV-3 cells at 25 mg/kg, ip administered every 2 days for 40 days by qPCR analysis; format: functional, organism-based; conditions: time 40.0 day; how it was run: as §1
Mus musculus [17] = experiment: Upregulation of Slc7a11 mRNA expression in tumor of BALB/C nu/nu mouse xenografted with human SK-OV-3 cells at 25 mg/kg, ip administered every 2 days for 40 days by qPCR analysis; format: functional, organism-based; conditions: time 40.0 day; how it was run: as §2
Mus musculus [18] = experiment: Upregulation of Gpx4 mRNA expression in tumor of BALB/C nu/nu mouse xenografted with human U-87 MG cells at 25 mg/kg, ip administered every 2 days for 40 days by qPCR analysis; format: functional, organism-based; conditions: time 40.0 day; how it was run: as §2
Mus musculus [19] = experiment: Upregulation of Acsl4 mRNA expression in tumor of BALB/C nu/nu mouse xenografted with human U-87 MG cells at 25 mg/kg, ip administered every 2 days for 40 days by qPCR analysis; format: functional, organism-based; conditions: time 40.0 day; how it was run: as §1

Measured: Activity

COc1cc(C(=O)c2cn(-c3ncccn3)cc2-c2ccco2)cc(OC)c1OC
active: all assays above

Source: ChEMBL document CHEMBL5236592, “Induction of Ferroptosis in Glioblastoma and Ovarian Cancers by a New Pyrrole Tubulin Assembly Inhibitor” (J Med Chem, 2022)
